Calls of active or inactive are those of the source. No cut-off for these calls is given here.
Tests used:
NIH3T3 [1] = assay: In vivo inhibition of T24H-ras NIH3T3 tumor growth in mice (Not significant); assay type: functional, organism-based; conditions: Mus musculus
NIH3T3 [2] = assay: T24H-ras-transformed NIH3T3 cell proliferation; assay type: functional, cell-based, Mus musculus
[3] = target: T1, Protein farnesyltransferase (Homo sapiens, UniProt P49354+P49356); assay: Inhibition of [3H]FPP incorporation into biotinylated laminB peptide by farnesyl transferase; assay type: protein-complex assay
Method in brief: (§1)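 Isolated FPT enzyme assay measuring incorporation of [3H]-farnesylpyrophosphate into biotinylated laminB peptide. IC50 is the concentration giving 50% reduction of incorporation. Some entries are given as percent inhibition at a single concentration.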

[4] = target: T2, Geranylgeranyl transferase type I (Homo sapiens, UniProt P49354+P53609); assay: Inhibition of Geranylgeranylprotein transferase-I catalyzed incorporation of [3H]GGPP into biotinYRASNRSCAIL peptide at 10 uM; assay type: protein-complex assay
[5] = target: T2, Geranylgeranyl transferase type I; assay: Inhibition of Geranylgeranylprotein transferase-I catalyzed incorporation of [3H]GGPP into biotinYRASNRSCAIL peptide; assay type: protein-complex assay
[6] = target: T1, Protein farnesyltransferase; assay: Inhibition of [3H]FPP incorporation into biotinylated laminB peptide by farnesyl transferase 0.1 uM; assay type: protein-complex assay; method in brief: as §1
Homo sapiens = species on record: Homo sapiens; assay: Compound tested for metabolism and expressed as percentage of parent drug remaining after 120 min incubation with human liver microsomes.; assay type: functional, organism-based
[7] = target: T1, Protein farnesyltransferase; assay: Inhibition of [3H]FPP incorporation into biotinylated laminB peptide by farnesyl transferase at 0.1 uM; assay type: protein-complex assay; method in brief: as §1
NIH3T3 [8] = assay: (§2) In vivo inhibition of T24H-ras NIH3T3 tumor growth in mice; assay type: functional, Mus musculus
NIH3T3 [9] = assay: as §2; assay type: functional, Mus musculus; remark: listed apart in the source
Method in brief: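 Mice were inoculated with T24 NIH 3T3 cells. Dosing at 25 mg/kg was oral, once daily, starting 2 days after tumour inoculation. Tumour growth was assessed 17 days after administration and is reported as percentage inhibition of tumour weight.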

Question: How did the inhibition (NIH3T3 [1]) turn out when `Cn1cncc1C(N)(c1ccc(Cl)cc1)c1ccc2c(c1)c(-c1cccc(Cl)c1)cc1nnnn12` (stereo in doubt; 24b) [listing 1 of 2 here] was run?
Answer: The inhibition was “inactive”.

Question: What does the source list for `Cc1nnc2cc(-c3cccc(Cl)c3)c3cc(C(N)(c4ccc(Cl)cc4)c4cncn4C)ccc3n12` (stereo unspecified)?
Answer: inhibition (NIH3T3 [1]): inactive; IC50 (NIH3T3 [2]; Mus musculus, NIH3T3): 17.5 nM; IC50 [3]: 1.5 nM

Question: Which results are given for `Cn1cncc1C(N)(c1ccc(Cl)cc1)c1ccc2c(c1)c(-c1cccc(Cl)c1)nc1nccn12` (stereo unspecified)?
Answer: IC50 (NIH3T3 [2]; Mus musculus, NIH3T3): 88 nM; IC50 [3]: 5 nM

Question: With `Cn1cncc1C(N)(c1ccc(Cl)cc1)c1ccc2c(c1)c(-c1cccc(Cl)c1)cc1nnnn12` (stereo in doubt; 24a) as the compound, how does the Inhibition [4] read?
Answer: Its Inhibition is 55%.

Question: And the IC50 (NIH3T3 [2]; nih3t3)?
Answer: Its IC50 is greater than 500 nM.

Question: And the Inhibition [3]?
Answer: The Inhibition was 36%.

Question: Which IC50 [5] does the source give for `Cn1cncc1C(N)(c1ccc(Cl)cc1)c1ccc2c(c1)c(-c1cccc(Cl)c1)cc1nnnn12` (stereo in doubt; 24) here?
Answer: The IC50 was 176 nM.

Question: And the IC50 (NIH3T3 [2]; nih3t3)?
Answer: Its IC50 is 55 nM.

Question: And the IC50 [3]?
Answer: The IC50 was 3.5 nM.

Question: Which inhibition [6] does the source give for `Cn1cncc1C(N)(c1ccc(Cl)cc1)c1ccc2c(c1)c(-c1cccc(Cl)c1)cc1cnnn12` (stereo unspecified) here?
Answer: Its inhibition is 68%.

Question: Which IC50 [5] does the source give for `Cn1cncc1C(N)(c1ccc(Cl)cc1)c1ccc2c(c1)c(-c1cccc(Cl)c1)nc1nnnn12` (stereo in doubt; 43) here?
Answer: Its IC50 is 461 nM.

Question: What about the IC50 (NIH3T3 [2]; nih3t3) of the same compound?
Answer: Its IC50 is 12 nM.

Question: What about the IC50 [3] of the same compound?
Answer: Its IC50 is 2.5 nM.

Question: How did the Metabolism (Homo sapiens) turn out when `Cn1cncc1C(N)(c1ccc(Cl)cc1)c1ccc2c(c1)c(-c1cccc(Cl)c1)nc1nnnn12` (stereo in doubt; 43a) [listing 1 of 2 here] was run?
Answer: Its Metabolism is 97%.

Question: Which IC50 (NIH3T3 [2]; Mus musculus, NIH3T3) does the source give for `Cn1cncc1C(N)(c1ccc(Cl)cc1)c1ccc2c(c1)c(-c1cccc(Cl)c1)cc1nccn12` (stereo unspecified) here?
Answer: Its IC50 is 28 nM.

Question: And the IC50 [3]?
Answer: Its IC50 is 7 nM.

Question: For `Cn1cncc1C(N)(c1ccc(Cl)cc1)c1ccc2c(c1)c(-c1cccc(Cl)c1)nc1nnnn12` (stereo in doubt; 43b), which IC50 (NIH3T3 [2]; nih3t3) is on record?
Answer: The IC50 was 108 nM.

Question: What about the IC50 [3] of the same compound?
Answer: The IC50 was 22 nM.

Question: How did the inhibition [6] turn out when `Cn1cncc1C(N)(c1ccc(Cl)cc1)c1ccc2c(c1)c(-c1cccc(Cl)c1)cc1nnc(-c3ccccc3)n12` (stereo unspecified) was run?
Answer: The inhibition was 60%.

Question: What about the IC50 (NIH3T3 [2]; Mus musculus, NIH3T3) of the same compound?
Answer: The IC50 was 304 nM.

Question: How did the IC50 [5] turn out when `Cn1cncc1C(N)(c1ccc(Cl)cc1)c1ccc2c(c1)c(-c1cccc(Cl)c1)cc1nnnn12` (stereo in doubt; 24b) [listing 2 of 2 here] was run?
Answer: Its IC50 is 81 nM.

Question: And the IC50 (NIH3T3 [2]; nih3t3)?
Answer: Its IC50 is 20 nM.

Question: And the IC50 [3]?
Answer: Its IC50 is 1.7 nM.

Question: How did the inhibition [7] turn out when `Cn1cncc1C(N)(c1ccc(Cl)cc1)c1ccc2c(c1)c(-c1cccc(Cl)c1)cc1nncn12` (stereo unspecified) was run?
Answer: Its inhibition is 65%.

Question: What does the source list for `Cn1cncc1C(N)(c1ccc(Cl)cc1)c1ccc2c(c1)c(-c1cccc(Cl)c1)nc1nncn12` (stereo unspecified)?
Answer: IC50 (NIH3T3 [2]; Mus musculus, NIH3T3): 186 nM; IC50 [3]: 3 nM

Question: Which results are given for `Cn1cncc1C(N)(c1ccc(Cl)cc1)c1ccc2c(c1)c(-c1cccc(Cl)c1)nc1nnnn12` (stereo in doubt; 43a) [listing 2 of 2 here]?
Answer: IC50 [5]: > 1000 nM; IC50 (NIH3T3 [2]; nih3t3): 10 nM; Inhibition (NIH3T3 [8]): 66%; IC50 [3]: 0.6 nM

Question: Which Metabolism (Homo sapiens) does the source give for `Cn1cncc1[C@@](N)(c1ccc(Cl)cc1)c1ccc2c(c1)c(-c1cccc(Cl)c1)cc(=O)n2C` [TIPIFARNIB] here?
Answer: Its Metabolism is 66%.

Question: What about the Inhibition (NIH3T3 [9]) of the same compound?
Answer: Its Inhibition is 37%.

Question: And the IC50 [3]?
Answer: Its IC50 is 0.9 nM.

Source: ChEMBL document CHEMBL1136482, “Substituted azoloquinolines and -quinazolines as new potent farnesyl protein transferase inhibitors” (Bioorg Med Chem Lett, 2003)
